Results: the M2OR odorant receptor database

Legend:
Settings in all cases: stereoisomer not certain
O52I2 I74L = test system: O52I2 I74L
In short: (§1)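 Values were gathered from published papers (main text and supplementary material), with extra details requested from the original authors when needed, and checked for typos and inconsistencies. Each receptor–molecule pair is called responsive (active) if the original authors judged the measured signal statistically different from baseline, and non-responsive (inactive) otherwise. Assay methods varied by source, often transient mammalian cell-line luciferase assays. Recorded details include cell line, G-protein, co-transfected protein and tags.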

O52J3 T77A V128I Q141L = test system: O52J3 T77A V128I Q141L
In short: as §1

O52K1 A119T A149T = test system: O52K1 A119T A149T
In short: as §1

O52K1 Q52R = test system: O52K1 Q52R
O52K1 Q52R, sequence (as listed by the source, stated change not applied): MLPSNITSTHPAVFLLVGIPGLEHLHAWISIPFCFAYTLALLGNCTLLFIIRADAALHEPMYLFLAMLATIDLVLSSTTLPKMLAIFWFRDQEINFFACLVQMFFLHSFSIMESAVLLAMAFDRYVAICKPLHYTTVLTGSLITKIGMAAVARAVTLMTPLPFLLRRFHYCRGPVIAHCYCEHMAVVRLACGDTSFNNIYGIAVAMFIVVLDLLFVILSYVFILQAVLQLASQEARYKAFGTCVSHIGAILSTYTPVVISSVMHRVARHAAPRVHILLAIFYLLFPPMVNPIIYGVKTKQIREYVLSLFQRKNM
In short: as §1

O52L1 = test system: O52L1
O52L1, sequence (as listed by the source): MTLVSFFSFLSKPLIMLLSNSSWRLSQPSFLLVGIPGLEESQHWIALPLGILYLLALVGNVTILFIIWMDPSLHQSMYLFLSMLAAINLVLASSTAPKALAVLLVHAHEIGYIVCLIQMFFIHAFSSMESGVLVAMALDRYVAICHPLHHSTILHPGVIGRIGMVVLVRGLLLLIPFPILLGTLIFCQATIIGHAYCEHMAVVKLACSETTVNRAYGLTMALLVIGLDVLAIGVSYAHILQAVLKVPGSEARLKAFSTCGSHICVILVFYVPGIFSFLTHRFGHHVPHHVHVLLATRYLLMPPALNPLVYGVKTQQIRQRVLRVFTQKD
In short: as §1

O52M1 S305R = test system: O52M1 S305R
O52M1 S305R, sequence (as listed by the source, stated change not applied): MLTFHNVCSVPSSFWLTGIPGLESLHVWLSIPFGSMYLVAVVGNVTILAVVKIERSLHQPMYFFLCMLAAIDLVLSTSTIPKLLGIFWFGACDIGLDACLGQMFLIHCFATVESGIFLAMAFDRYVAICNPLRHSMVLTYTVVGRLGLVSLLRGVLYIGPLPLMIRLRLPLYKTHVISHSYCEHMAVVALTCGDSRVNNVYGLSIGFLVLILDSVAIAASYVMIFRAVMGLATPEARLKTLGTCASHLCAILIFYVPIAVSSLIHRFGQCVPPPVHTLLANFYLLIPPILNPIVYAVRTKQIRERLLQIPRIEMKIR
In short: as §1

O52N1 R167C F247I = test system: O52N1 R167C F247I
In short: as §1

O52N2 S249A H264R = test system: O52N2 S249A H264R
In short: as §1

O52W1 H239R L254Q = test system: O52W1 H239R L254Q
In short: as §1

O56A3 = test system: O56A3
O56A3, sequence (as listed by the source): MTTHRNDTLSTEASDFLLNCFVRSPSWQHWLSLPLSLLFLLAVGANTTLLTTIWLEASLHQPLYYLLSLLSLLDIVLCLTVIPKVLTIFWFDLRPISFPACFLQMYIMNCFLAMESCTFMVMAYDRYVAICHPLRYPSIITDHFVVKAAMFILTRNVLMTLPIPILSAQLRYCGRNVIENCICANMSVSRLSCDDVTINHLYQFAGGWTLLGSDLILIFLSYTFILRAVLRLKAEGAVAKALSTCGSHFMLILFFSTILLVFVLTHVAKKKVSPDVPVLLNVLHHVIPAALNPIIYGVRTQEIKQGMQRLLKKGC
In short: as §1

O56A4 I247A = test system: O56A4 I247A
O56A4 I247A, sequence (as listed by the source, stated change not applied): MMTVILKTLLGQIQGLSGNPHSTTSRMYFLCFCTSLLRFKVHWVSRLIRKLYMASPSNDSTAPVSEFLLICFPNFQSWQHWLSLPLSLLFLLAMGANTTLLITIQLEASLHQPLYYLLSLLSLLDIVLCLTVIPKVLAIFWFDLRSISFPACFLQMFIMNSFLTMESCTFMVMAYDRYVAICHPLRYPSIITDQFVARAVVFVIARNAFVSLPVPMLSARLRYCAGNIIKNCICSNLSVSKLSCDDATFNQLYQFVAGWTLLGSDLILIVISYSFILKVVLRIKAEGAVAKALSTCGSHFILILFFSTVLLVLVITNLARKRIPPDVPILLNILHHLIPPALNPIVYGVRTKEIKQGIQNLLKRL
In short: as §1

O56A4 I247V = test system: O56A4 I247V
O56A4 I247V, sequence (as listed by the source, stated change not applied): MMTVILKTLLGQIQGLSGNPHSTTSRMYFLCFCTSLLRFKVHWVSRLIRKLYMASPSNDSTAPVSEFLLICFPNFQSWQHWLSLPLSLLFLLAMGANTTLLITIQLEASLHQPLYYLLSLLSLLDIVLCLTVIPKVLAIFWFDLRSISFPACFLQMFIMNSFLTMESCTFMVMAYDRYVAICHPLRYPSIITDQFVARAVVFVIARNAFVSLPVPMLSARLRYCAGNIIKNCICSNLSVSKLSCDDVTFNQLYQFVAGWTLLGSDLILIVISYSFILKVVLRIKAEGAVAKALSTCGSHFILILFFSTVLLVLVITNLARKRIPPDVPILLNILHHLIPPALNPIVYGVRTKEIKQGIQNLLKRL
In short: as §1

O56A4 = test system: O56A4
O56A4, sequence (as listed by the source): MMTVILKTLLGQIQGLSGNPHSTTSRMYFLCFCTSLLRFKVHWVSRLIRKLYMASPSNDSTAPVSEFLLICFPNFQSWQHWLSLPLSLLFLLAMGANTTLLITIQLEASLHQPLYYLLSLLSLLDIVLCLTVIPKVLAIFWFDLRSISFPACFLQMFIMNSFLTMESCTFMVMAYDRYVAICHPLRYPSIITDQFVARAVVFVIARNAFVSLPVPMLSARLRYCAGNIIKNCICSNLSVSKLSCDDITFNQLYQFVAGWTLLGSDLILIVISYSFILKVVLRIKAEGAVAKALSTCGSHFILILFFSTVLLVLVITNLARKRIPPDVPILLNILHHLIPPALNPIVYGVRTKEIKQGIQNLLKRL
In short: as §1

O56A5 V104L = test system: O56A5 V104L
O56A5 V104L, sequence (as listed by the source, stated change not applied): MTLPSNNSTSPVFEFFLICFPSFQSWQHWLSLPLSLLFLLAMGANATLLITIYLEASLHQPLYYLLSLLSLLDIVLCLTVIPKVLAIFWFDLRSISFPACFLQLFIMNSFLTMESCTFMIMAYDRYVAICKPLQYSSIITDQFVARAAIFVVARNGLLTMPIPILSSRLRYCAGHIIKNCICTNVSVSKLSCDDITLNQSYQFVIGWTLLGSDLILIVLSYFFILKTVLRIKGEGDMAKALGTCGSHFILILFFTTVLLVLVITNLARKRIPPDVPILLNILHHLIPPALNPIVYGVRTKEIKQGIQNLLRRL
In short: as §1

O56B1 C106R L214F = test system: O56B1 C106R L214F
In short: as §1

O56B1 L214F = test system: O56B1 L214F
O56B1 L214F, sequence (as listed by the source, stated change not applied): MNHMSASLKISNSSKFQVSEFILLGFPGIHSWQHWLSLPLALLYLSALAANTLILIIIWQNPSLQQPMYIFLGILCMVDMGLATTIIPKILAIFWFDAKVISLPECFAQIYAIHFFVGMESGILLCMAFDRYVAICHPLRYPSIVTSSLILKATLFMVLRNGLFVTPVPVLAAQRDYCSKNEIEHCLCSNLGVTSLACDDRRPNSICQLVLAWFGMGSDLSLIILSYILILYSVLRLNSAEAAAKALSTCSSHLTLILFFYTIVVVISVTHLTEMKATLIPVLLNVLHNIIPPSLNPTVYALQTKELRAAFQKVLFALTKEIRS
In short: as §1

O56B4 = test system: O56B4
O56B4, sequence (as listed by the source): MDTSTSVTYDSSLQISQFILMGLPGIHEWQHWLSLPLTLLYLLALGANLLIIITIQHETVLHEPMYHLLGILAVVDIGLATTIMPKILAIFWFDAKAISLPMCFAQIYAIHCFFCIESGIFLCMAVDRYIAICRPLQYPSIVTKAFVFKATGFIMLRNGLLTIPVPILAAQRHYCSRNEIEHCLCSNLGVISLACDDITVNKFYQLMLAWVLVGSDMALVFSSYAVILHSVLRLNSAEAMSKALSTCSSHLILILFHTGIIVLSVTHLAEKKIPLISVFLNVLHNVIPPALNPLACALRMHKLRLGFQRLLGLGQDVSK
In short: as §1

O5AC2 = test system: O5AC2
O5AC2, sequence (as listed by the source): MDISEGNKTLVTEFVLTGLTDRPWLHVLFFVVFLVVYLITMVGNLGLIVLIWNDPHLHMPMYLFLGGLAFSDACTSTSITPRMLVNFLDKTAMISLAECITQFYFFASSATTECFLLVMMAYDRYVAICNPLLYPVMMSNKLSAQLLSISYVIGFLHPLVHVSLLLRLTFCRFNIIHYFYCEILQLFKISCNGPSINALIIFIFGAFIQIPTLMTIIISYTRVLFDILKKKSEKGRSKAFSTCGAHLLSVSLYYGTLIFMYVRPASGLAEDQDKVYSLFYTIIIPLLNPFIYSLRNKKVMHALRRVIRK
In short: as §1

O5AK2 M92I = test system: O5AK2 M92I
O5AK2 M92I, sequence (as listed by the source, stated change not applied): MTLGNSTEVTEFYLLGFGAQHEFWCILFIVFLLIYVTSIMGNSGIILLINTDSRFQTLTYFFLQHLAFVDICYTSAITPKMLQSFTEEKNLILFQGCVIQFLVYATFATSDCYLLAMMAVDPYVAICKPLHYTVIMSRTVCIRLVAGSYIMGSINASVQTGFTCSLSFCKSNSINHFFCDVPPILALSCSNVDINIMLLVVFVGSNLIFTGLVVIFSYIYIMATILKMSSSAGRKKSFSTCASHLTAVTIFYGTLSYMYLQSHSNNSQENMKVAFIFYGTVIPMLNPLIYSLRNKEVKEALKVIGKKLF
In short: as §1

O5AN1 C142Y L289F = test system: O5AN1 C142Y L289F
In short: as §1

Measured: odorant receptor agonist call

O52I2 I74L, sequence (as listed by the source, stated change not applied): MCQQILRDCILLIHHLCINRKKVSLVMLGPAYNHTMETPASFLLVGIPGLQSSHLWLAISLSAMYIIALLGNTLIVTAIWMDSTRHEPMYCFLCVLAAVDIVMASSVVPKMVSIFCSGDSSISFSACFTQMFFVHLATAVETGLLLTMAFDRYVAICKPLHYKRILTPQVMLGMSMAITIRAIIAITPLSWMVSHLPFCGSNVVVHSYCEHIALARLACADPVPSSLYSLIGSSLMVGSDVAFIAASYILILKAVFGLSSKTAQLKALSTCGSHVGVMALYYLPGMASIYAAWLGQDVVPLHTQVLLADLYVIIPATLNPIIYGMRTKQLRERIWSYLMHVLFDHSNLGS

C=CCOC(=O)Cc1ccccc1
inactive: O52I2 I74L | O52J3 T77A V128I Q141L | O52K1 A119T A149T | O52K1 Q52R | O52L1 | O52M1 S305R | O52N1 R167C F247I | O52N2 S249A H264R | O52W1 H239R L254Q | O56A3 | O56A4 I247A | O56A4 I247V | O56A4 | O56A5 V104L | O56B1 C106R L214F | O56B1 L214F | O56B4 | O5AC2 | O5AK2 M92I | O5AN1 C142Y L289F
